Active and inactive are the calls of the source. The rule behind the calls is not given here.
Columns and labels:
[1] = molecular target: Vascular endothelial growth factor receptor 3 (Homo sapiens, UniProt P35916); assay: Inhibition of human recombinant GST-fused VEGFR3 kinase domain transphosphorylation expressed in baculovirus expression system using poly-Glu-Tyr (4:1) as substrate measured after 10 mins in presence of gamma-[33P]-ATP by scintillation counting analysis
Procedure, shortened: (§1)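 GST-fused kinase domains were expressed in baculovirus and purified on glutathione-Sepharose. 10 min at ambient temperature, stopped with EDTA. Filter binding and scintillation counting. IC50 by linear regression of percent inhibition.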

[2] = molecular target: Vascular endothelial growth factor receptor 2 (Mus musculus, UniProt P35918); assay: Inhibition of mouse recombinant GST-fused VEGFR2 kinase domain expressed in baculovirus expression system using poly-Glu-Tyr (4:1) as substrate measured after 10 mins in presence of gamma-[33P]-ATP by scintillation counting analysis; procedure, shortened: as §1
[3] = molecular target: Vascular endothelial growth factor receptor 2 (Homo sapiens, UniProt P35968); assay: Inhibition of VEGF-induced human VEGFR2 autophosphorylation transfected in CHO cells measured after 2 hrs by chemiluminescence assay; assay type: cell-based
[4] = molecular target: Angiopoietin-1 receptor (Homo sapiens) (UniProt Q02763); assay: Inhibition of human recombinant GST-fused TIE2 expressed in baculovirus expression system using poly-Glu-Tyr (4:1) as substrate measured after 10 mins in presence of gamma-[33P]-ATP by scintillation counting analysis; procedure, shortened: as §1
[5] = molecular target: Proto-oncogene tyrosine-protein kinase receptor Ret (Homo sapiens, UniProt P07949); assay: Inhibition of RET (unknown origin) autophosphorylation expressed in mouse NIH3T3 cells by ELISA-based assay; assay type: cell-based
Procedure, shortened: (§2)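 Cells were stimulated with the respective ligand. Receptor tyrosine kinase autophosphorylation in the presence of compound was quantified by ELISA.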

[6] = molecular target: Insulin-like growth factor 1 receptor (Homo sapiens, UniProt P08069); assay: Inhibition of IGF1R (unknown origin) autophosphorylation expressed in […] by ELISA-based assay; assay type: cell-based; procedure, shortened: as §2
Bcr/Abl fusion protein = Bcr/Abl fusion protein (Homo sapiens, UniProt P00519); assay: Inhibition of BCR-ABL (unknown origin) autophosphorylation expressed in mouse 32D cells by ELISA-based assay; assay type: cell-based; procedure, shortened: as §2
BaF3 [7] = assay: Antiproliferative activity against mouse BaF3 cells expressing FLT3-ITD assessed as cell growth inhibition measured after 72 hrs by Alamar Blue assay; details: BaF3, 72 h
BaF3 [8] = assay: Antiproliferative activity against mouse BaF3 cells expressing Trp-MET assessed as cell growth inhibition measured after 72 hrs by Alamar Blue assay; details: BaF3, 72 h
B16-BL6 [9] = assay: Antitumor activity against mouse B16-BL6 cells implanted in C57BL/6jNpa mouse assessed as reduction in TIE-2 levels metastases lysate of at 3 mg/kg, po qd administered started on day 7 post implantation measured after 21 days by ELISA analysis; assay type: functional, organism-based; details: time 7-21 day
Procedure, shortened: (§3)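 Female C57BL/6JNpa mice, 50000 B16/BL6 cells intradermally in both ear pinnae; primary tumor area (mm²) imaged days 7, 14, 21; randomized day 7 into groups of 5-6, oral dosing in PEG200 or PEG300 vehicle daily (or every 2 days) for 14 days; day 21 cervical lymph nodes weighed, metastasis lysates assayed for TIE-2 by ELISA; T/C ratios.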

BaF3 [10] = assay: Antiproliferative activity against mouse BaF3 cells assessed as cell growth inhibition measured after 72 hrs by Alamar Blue assay; details: BaF3, 72 h
HUVEC = assay: Antiproliferative activity against bFGF-stimulated HUVEC cells assessed as cell growth inhibition measured after 24 hrs by BrdUrd incorporation based spectrophotometric analysis; details: Homo sapiens
B16-BL6 [11] = assay: Antitumor activity against mouse B16-BL6 cells implanted in C57BL/6jNpa mouse assessed as primary tumor growth inhibition by measuring T/C ratio at 3 mg/kg, po qd administered started on day 7 post implantation measured after 21 days; assay type: functional; details: time 7-21 day; procedure, shortened: as §3
[12] = Half-life in Sprague-Dawley rat at 3 mg/kg, iv measured upto 24 hrs by HPLC/UV analysis; assay type: ADME, organism-based; details: in vivo
Procedure, shortened: (§4)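 Female Sprague Dawley rats, 8 weeks old, catheterized in the jugular vein and femoral artery, recovered 96 h. IV dose 3 mg/kg in ethanol/NMP/PEG400/5 % glucose (10/10/50/30). n=2. Plasma sampled at 5, 15, 30 min and 1, 2, 4, 6, 8, 24 h.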

[13] = Volume of distribution at steady state in Sprague-Dawley rat at 3 mg/kg, iv measured upto 24 hrs by HPLC/UV analysis; assay type: ADME, organism-based; details: in vivo, read-out: Vdss
Procedure, shortened: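 Female Sprague Dawley rats, 8 weeks, jugular vein and femoral artery catheters, 96 h recovery. IV 3 mg/kg in ethanol/NMP/PEG400/D5W (10/10/50/30), n=2.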

[14] = Clearance in Sprague-Dawley rat at 3 mg/kg, iv measured upto 24 hrs by HPLC/UV analysis; assay type: ADME, organism-based; details: in vivo; procedure, shortened: as §4
[15] = Dose normalized Cmax in Sprague-Dawley rat at 50 mg/kg, po measured upto 24 hrs by HPLC/UV analysis; assay type: ADME, organism-based; details: in vivo
Procedure, shortened: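 Female Sprague Dawley rats, 8 weeks old, catheterized. Oral suspension in 0.5 % carboxymethyl cellulose at 50 mg/kg, n=3. Bioavailability taken against 3 mg/kg iv. Plasma sampled 5 min–24 h. Cmax and AUC(0–∞) dose-normalized.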

Mus musculus [16] = assay: Protection against VEGF-induced vessel extravasation in FVB mouse at 3 mg/kg pre-administrated for 2 to 48 hrs followed by evans-blue administration for 30 mins and measured 30 mins after dog VEGF164 addition; assay type: functional, organism-based; details: time 3-49 hrs
Procedure, shortened: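 Female FVB mice (18–20 g), 3–4 per group. Oral 3 mg/kg at 48, 24 or 8 h before sacrifice. Evans blue 0.5 % (200 µl) given i.v. in the tail vein. 30 min later, 2 µL dog VEGF164 (10 ng/µL) injected intradermally into the ear pinna. Dye extravasation quantified by a computer-assisted system.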

Mus musculus [17] = assay: Anti-angiogenesis activity in FVB mouse model assessed as inhibition of VEGF-induced tissue TIE-2 level at 0.3 mg/kg, po qd treated for 4 to 6 hrs prior to chamber implantation and continuing for 4 days measured after 24 hrs post last dose by ELISA analysis; assay type: functional, organism-based; details: time 5.0 day
Procedure, shortened: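 Female FVB mice (18-20 g), porous chambers with VEGF (2 μg/mL) in 0.8 % w/v agar containing heparin 20 U/mL implanted s.c. in flank; compound p.o. once daily in 100 % PEG200 (5 mL/kg) from 4-6 h before implantation for 4 days; tissue removed 24 h after last dose, weighed, lysate assayed for TIE-2 by sandwich ELISA; n=6 per dose, mean ± SEM.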

[18] = Toxicity in C57BL/6jNpa mouse harbouring mouse B16-BL6 cells assessed as effect on hematocrit levels at 3 mg/kg, po qd administered started on day 7 post implantation measured after 21 days; assay type: organism-based; details: in vivo, 504 h, time 7-21 day
Procedure, shortened: (§5)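 B16/BL6 melanoma cells (50000) injected intradermally into dorsal pinna of both ears of female mice (18–20 g). Randomized on day 7 into groups of 5-6 by primary tumor size, then dosed orally once daily for 14 days in PEG300 or PEG200. Sacrificed day 21; blood analysed directly for platelets, red and white cell counts, hematocrit. Body and spleen weight recorded versus healthy naive mouse.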

[19] = Toxicity in C57BL/6jNpa mouse harbouring mouse B16-BL6 cells assessed as effect on red blood cell count at 3 mg/kg, po qd administered started on day 7 post implantation measured after 21 days; assay type: organism-based; details: in vivo, 504 h, time 7-21 day; procedure, shortened: as §5

Compound | IC50 [1] | IC50 [2] | IC50 [3] | inhibition [4] | IC50 [5] | IC50 [6] | IC50 (Bcr/Abl fusion protein) | IC50 (BaF3 [7]) | IC50 (BaF3 [8]) | IC50 (BaF3 [10]) | half-life [12] | Vd [13] | clearance [14] | Cmax/dose [15] | Activity (B16-BL6 [9]) | IC50 (HUVEC) | T/C (B16-BL6 [11]) | Activity (Mus musculus [16]) | Activity [18] | Activity [19] | also measured
Nc1nccc(Oc2ccc3c(C(=O)Nc4ccc(F)c(C(F)(F)F)c4)cccc3c2)n1 | 177 nM | 320 nM |  |  |  |  |  | 8200 nM | > 10000 nM | > 10000 nM | 16 h | 3.5 L/kg | 2.83 mL/min/kg | 70 nM | Active | > 10 nM | 0.1 | Active | Non-Toxic | Non-Toxic | Activity (Mus musculus [17]): Active
O=C(Nc1cccc(C(F)(F)F)c1)c1cccc2cc(Oc3cc(CO)ncn3)ccc12 [BFH-772] | 1100 nM | 1500 nM | 4.6 nM | Active | 30 nM | > 500 nM | > 500 nM | > 10000 nM | > 10000 nM | > 10000 nM |  |  |  |  |  | > 3000 nM | 0.26 | Active |  |  | Activity (Mus musculus [17]): Active

Now from value to compound, other results behind:

IC50 [1] | IC50 [2] | IC50 [3] | inhibition [4] | IC50 [5] | IC50 [6] | IC50 (Bcr/Abl fusion protein) | IC50 (BaF3 [7]) | IC50 (BaF3 [8]) | IC50 (BaF3 [10]) | half-life [12] | Vd [13] | clearance [14] | Cmax/dose [15] | Compound | Activity (B16-BL6 [9]) | IC50 (HUVEC) | T/C (B16-BL6 [11]) | Activity (Mus musculus [16]) | Activity [18] | Activity [19] | also measured
420 nM | 165 nM | 4.2 nM | Active | 30 nM | > 500 nM | > 500 nM | > 10000 nM | > 10000 nM | > 10000 nM |  |  |  |  | Nc1nccc(Oc2ccc3c(C(=O)Nc4cccc(C(F)(F)F)c4)cccc3c2)n1 | Active | > 3000 nM | 0.46 |  |  |  | 
50 nM | 37 nM |  |  |  |  |  | 5650 nM | > 10000 nM | > 10000 nM | 4.1 h | 0.9 L/kg | 3 mL/min/kg | 50 nM | Nc1cc(Oc2ccc3c(C(=O)Nc4cccc(C(F)(F)F)c4)cccc3c2)ncn1 |  | > 3000 nM | 0.22 |  | Non-Toxic | Non-Toxic | 
235 nM | 125 nM |  |  |  |  |  | 4780 nM | > 10000 nM | > 10000 nM | 18.3 h | 1.5 L/kg | 0.833 mL/min/kg | 80 nM | Nc1cc(Oc2ccc3c(C(=O)Nc4ccc(F)c(C(F)(F)F)c4)cccc3c2)ncn1 |  | 206 nM | 0.34 |  | Non-Toxic | Non-Toxic | 
